From ChEMBL document CHEMBL4038311, “An Ursolic Acid Derived Small Molecule Triggers Cancer Cell Death through Hyperstimulation of Macropinocytosis” (J Med Chem, 2017)
Activity calls are given as the source filed them. The calls are words filed in the database; no cut-off is given here.

Key:
[1] = test system: HeLa; experiment: Induction of methuosis in human HeLa cells assessed as increase in vacuole formation preincubated cells with actin inhibitor cytochalasin D for 1 hr followed by compound addition measured after 24 hrs by phase contrast microscopic analysis; type: functional, cell-based
In short: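 HeLa cells grown in DMEM with 10% FBS, 100 U/ml penicillin and 100 µg/ml streptomycin at 37 °C, 5% CO2 humidified air. The inhibitor was added before compound exposure. Vacuolization was judged in live cells by phase-contrast microscopy.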

[2] = test system: HeLa; experiment: Induction of macropinocytosis in human HeLa cells assessed as colocalization of lucifer yellow and late endosomal marker Rab7 at 20 uM after 6 to 24 hrs by confocal microscopic analysis; type: functional, cell-based; settings: TDE = time-dependent effect
In short: (§1)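 HeLa on poly-L-lysine coverslips given 0.1% DMSO or 20 µM for indicated times, then loaded with Lucifer yellow CH. Fixed in 4% PFA 30 min, permeabilized with 0.1% Triton X-100, blocked with 5% BSA. Anti-EEA1, -LAMP1 or -Rab7 applied overnight at 4 °C, Alexa488 secondary 1 h, DAPI counterstain. Confocal imaging.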

[3] = test system: HeLa; experiment: Induction of macropinocytosis in human HeLa cells assessed as lucifer yellow accumulation in phase-lucent vacuole at 20 uM after 24 hrs by confocal microscopic analysis; type: functional, cell-based
[4] = test system: HeLa; experiment: Induction of apoptosis in human HeLa cells assessed as increase in cleaved PARP1 levels at 20 to 30 uM after 24 to 48 hrs by Western blot analysis; type: functional, cell-based
In short: (§2)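 HeLa given indicated concentrations. RIPA lysates, BCA-quantified, SDS-PAGE and PVDF transfer. Anti-caspase-3 or anti-PARP1 applied overnight at 4 °C after 1 h 5% milk block, secondary 2 h at RT. Infrared imaging, GAPDH as loading control.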

[5] = test system: HeLa; experiment: Induction of macropinocytosis in human HeLa cells assessed as formation of mitochondrial degradative compartments at 20 uM after 24 hrs by Mitotracker red staining-based confocal microscopic analysis; type: functional, cell-based
In short: (§3)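 HeLa given 20 µM for 24 h, then labelled live with 50 nM LysoTracker Red (30 min) or 200 nM MitoTracker Red CMXRos (1 h) in medium, after Lucifer yellow loading. Imaged live by confocal microscopy.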

[6] = test system: HeLa; experiment: Induction of macropinocytosis in human HeLa cells assessed as colocalization of lucifer yellow and early endosomal marker EEA1 at 20 uM after 6 to 24 hrs by confocal microscopic analysis; type: functional, cell-based; in short: as §1
[7] = test system: HepG2; experiment: Anticancer activity against human HepG2 cells assessed as cell viability at 20 uM after 48 hrs by CCK8 assay relative to control; type: functional; settings: HepG2, 48 h, read-out: Activity
In short: (§4)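 Cells (5000/well, pre-incubated overnight) exposed to 20 µM for 48 h. CCK-8 absorbance read at 450 nm. Viability given as percent of vehicle (DMSO) control, mean ± SD. Six parallel wells per condition, at least three independent repeats.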

[8] = test system: HepG2; experiment: Anticancer activity against human HepG2 cells assessed as vacuole formation at 20 uM after 24 hrs by phase contrast microscopic analysis; type: functional, cell-based
[9] = test system: HeLa; experiment: Anticancer activity against human HeLa cells assessed as vacuole formation at 20 uM preincubated cells with Z-VAD-FMK for 1 hr followed by compound addition measured after 24 hrs by phase contrast microscopic analysis; type: functional, cell-based
In short: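 HeLa pretreated 1 h with or without z-VAD-FMK, then given 20 µM or DMSO. Phase-contrast images taken at 24 h.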

[10] = test system: HeLa; experiment: Anticancer activity against human HeLa cells assessed as cell viability at 20 uM after 48 hrs by CCK8 assay relative to control; type: functional; settings: read-out: Activity; in short: as §4
[11] = test system: HeLa; experiment: Induction of methuosis in human HeLa cells assessed as increase in number of cells with macropinosomes at 20 uM preincubated cells with macropinocytosis inhibitor EIPA for 30 mins followed by compound addition measured up to 72 hrs; type: functional, cell-based
In short: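 HeLa pretreated 30 min with or without 50 µM EIPA, then given 20 µM or DMSO for 4, 8, 12, 18, 24, 36, 48, 60 and 72 h. Cells bearing macropinosomes scored manually from field images and expressed as percentage of cells.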

[12] = test system: HeLa; experiment: Induction of apoptosis in human HeLa cells assessed as increase in cleaved caspase-3 levels at 20 to 30 uM after 24 hrs by Western blot analysis; type: functional, cell-based; in short: as §2
[13] = test system: HeLa; experiment: Induction of macropinocytosis in human HeLa cells assessed as formation of lysosomal degradative compartments at 20 uM after 24 hrs by Lysotracker red staining-based confocal microscopic analysis; type: functional, cell-based; in short: as §3
[14] = test system: SK-N-MC; experiment: Anticancer activity against human SK-N-MC cells assessed as cell viability at 20 uM after 48 hrs by CCK8 assay relative to control; type: functional; settings: read-out: Activity; in short: as §4
[15] = test system: HeLa; experiment: Induction of methuosis in human HeLa cells assessed as decrease in cell viability preincubated cells with dynamin inhibitor dynasore for 1 hr followed by compound addition measured after 48 hrs by CCK8 assay; type: functional, cell-based
[16] = test system: SK-N-MC; experiment: Anticancer activity against human SK-N-MC cells assessed as vacuole formation at 20 uM after 24 hrs by phase contrast microscopic analysis; type: functional, cell-based
[17] = test system: HeLa; experiment: Induction of apoptosis in human HeLa cells assessed as pyknotic chromatin formation at 20 uM after 24 hrs by transmission electron microscopic analysis; type: functional, cell-based
In short: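 HeLa exposed to 20 µM for 24 h, then fixed, dehydrated and resin-embedded. Ultrathin sections on copper grids stained with uranyl acetate and lead citrate, then examined by TEM.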

[18] = test system: HeLa; experiment: Anticancer activity against human HeLa cells assessed as vacuole formation preincubated cells with 3-MA followed by compound addition measured after 24 hrs by phase contrast microscopic analysis; type: functional, cell-based
In short: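 HeLa cells pretreated 1 h with or without 3-MA before compound or DMSO. Phase-contrast images obtained after 24 h.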

[19] = test system: HeLa; experiment: Anticancer activity against human HeLa cells assessed as cell viability after 48 hrs by CCK8 assay; type: functional, cell-based
In short: (§5)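 Seeded at 1000 cells/well in DMEM with 10% FBS at 37 °C, 5% CO2, overnight pre-incubation. Serial dilutions from a 100 mM DMSO stock gave final 0–50 µM, with 48 h exposure. CCK-8 read at 450 nm. IC50 fitted against DMSO control, given with s.d., n = 3 independent experiments.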

[20] = test system: MCF7; experiment: Anticancer activity against human MCF7 cells assessed as vacuole formation at 20 uM after 24 hrs by phase contrast microscopic analysis; type: functional, cell-based
[21] = test system: HeLa; experiment: Induction of macropinocytosis in human HeLa cells assessed as colocalization of lucifer yellow and lysosomal marker LAMP1 at 20 uM after 6 to 24 hrs by confocal microscopic analysis; type: functional, cell-based; settings: TDE = time-dependent effect; in short: as §1
[22] = test system: HT-1080; experiment: Anticancer activity against human HT1080 cells assessed as cell viability at 20 uM after 48 hrs by CCK8 assay relative to control; type: functional; settings: HT-1080, 48 h, read-out: Activity; in short: as §4
[23] = Cytotoxicity against mouse C2C12 cells assessed as cell viability at 20 uM after 24 to 48 hrs by CCK8 assay relative to control; type: cell-based; settings: read-out: Activity
In short: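 C2C12 or HDF cells, seeded at 5000/well, given 20 µM or 0.1% DMSO for 24 h or 48 h. CCK-8 absorbance read at 450 nm, relative to DMSO control. Six parallel wells, at least three independent repeats.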

[24] = test system: SK-N-MC; experiment: Anticancer activity against human SK-N-MC cells assessed as cell viability after 48 hrs by CCK8 assay; type: functional, cell-based; in short: as §5
[25] = test system: HeLa; experiment: Anticancer activity against human HeLa cells assessed as vacuole formation at 20 uM after 12 hrs by phase contrast microscopic analysis; type: functional, cell-based

- IC50 [19]: 15.1 µM
- IC50 [24]: 17.1 µM
Structure (SMILES): C[C@H]1[C@H](C)CC[C@]2(C(=O)O)CC[C@]3(C)C(=CC[C@@H]4[C@@]5(C)Cc6cnn(-c7ccc(C#N)cc7)c6C(C)(C)[C@@H]5CC[C@]43C)[C@H]12
- Activity [1]: inactive
- Activity [2]: Tde
- Activity [3]: Active
- Activity [4]: Active
- Activity [5]: Active
- Activity [6]: Active
- viability at 20 µM [7]: 27.9%
- Activity [8]: Active
- Activity [9]: Active
- viability at 20 µM [10]: 18.6%
- Activity [11]: inactive
- Activity [12]: Active
- Activity [13]: Active
- viability at 20 µM [14]: 28.6%
- Activity [15]: inactive
- Activity [16]: Active
- Activity [17]: inactive
- Activity [18]: Active
- Activity [20]: Active
- Activity [21]: Tde
- viability at 20 µM [22]: 26.8%
- viability at 20 µM [23]: 13%
- Activity [25]: Active
